Converted amounts (≈) assume the structure as drawn.
Tested on: Bacillus subtilis
Experiment: Antibacterial activity against Bacillus subtilis NCIM 2063 after 18 hrs by disc diffusion method
Type: functional
Details: not given
Method in brief: (§1)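 Modified Kirby-Bauer disc diffusion. Plates inoculated with spore suspension (about 6 × 10⁴ spores mL^-1). Sterile 6 mm paper discs carried test samples at 10 mg mL^-1; ciprofloxacin disc as reference, DMF disc as negative control. Plates held 18 h at 37 °C. Inhibition zone diameters (mm) averaged over triplicate sets.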

Question: With CC[C@H](C)[C@H](NC(=O)[C@H](CC(C)C)NC(=O)c1cc(-c2nc3cc(C)c(C)cc3[nH]2)ccc1O)C(=O)OC as the molecule, how does the “inhibition zone (IZ)” value read?
Answer: 15 mm

Tested on: Staphylococcus aureus
Experiment: Antibacterial activity against Staphylococcus aureus NCIM 2079 after 18 hrs by disc diffusion method
Type: functional
Details: not given
Method in brief: as §1

Question: For CC[C@H](C)[C@H](NC(=O)[C@H](CC(C)C)NC(=O)c1cc(-c2nc3cc(C)c(C)cc3[nH]2)ccc1O)C(=O)OC, which “inhibition zone (IZ)” value is on record?
Answer: 10 mm

Tested on: Pseudomonas aeruginosa
Experiment: Antibacterial activity against Pseudomonas aeruginosa NCIM 2034 after 18 hrs by disc diffusion method
Type: functional
Details: not given
Method in brief: as §1

Question: For CC[C@H](C)[C@H](NC(=O)[C@H](CC(C)C)NC(=O)c1cc(-c2nc3cc(C)c(C)cc3[nH]2)ccc1O)C(=O)OC, which “inhibition zone (IZ)” value is on record?
Answer: 20 mm

Tested on: Escherichia coli
Experiment: Antibacterial activity against Escherichia coli NCIM 2065 after 18 hrs by disc diffusion method
Type: functional
Details: not given
Method in brief: as §1

Question: Which “inhibition zone (IZ)” value does the source give for CC[C@H](C)[C@H](NC(=O)[C@H](CC(C)C)NC(=O)c1cc(-c2nc3cc(C)c(C)cc3[nH]2)ccc1O)C(=O)OC here?
Answer: 16 mm

Tested on: Candida albicans
Experiment: Antifungal activity against Candida albicans MUCC 29 after 48 hrs by disc diffusion method
Type: functional
Details: not given
Method in brief: (§2)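 Agar well diffusion on plates inoculated with spore suspension in normal saline from cultures on Sabouraud's broth. Wells punched and loaded with test samples or griseofulvin at 10 mg mL^-1, with DMSO as negative control. Incubated 48 h at 37 °C.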

Question: For CC[C@H](C)[C@H](NC(=O)[C@H](CC(C)C)NC(=O)c1cc(-c2nc3cc(C)c(C)cc3[nH]2)ccc1O)C(=O)OC, which “inhibition zone (IZ)” value is on record?
Answer: 19 mm

Tested on: Microsporum audouinii
Experiment: Antifungal activity against Microsporum audouinii MUCC 545 after 48 hrs by disc diffusion method
Type: functional
Details: not given
Method in brief: as §2

Question: Which “inhibition zone (IZ)” value does the source give for CC[C@H](C)[C@H](NC(=O)[C@H](CC(C)C)NC(=O)c1cc(-c2nc3cc(C)c(C)cc3[nH]2)ccc1O)C(=O)OC here?
Answer: 12 mm

Tested on: Trichophyton benhamiae
Experiment: Antifungal activity against Trichophyton mentagrophytes MUCC 665 after 48 hrs by disc diffusion method
Type: functional, Arthroderma benhamiae
Details: not given
Method in brief: as §2

Question: With CC[C@H](C)[C@H](NC(=O)[C@H](CC(C)C)NC(=O)c1cc(-c2nc3cc(C)c(C)cc3[nH]2)ccc1O)C(=O)OC as the molecule, how does the “inhibition zone (IZ)” value read?
Answer: 13 mm

Tested on: Aspergillus niger
Experiment: Antifungal activity against Aspergillus niger MUCC 177 after 48 hrs by disc diffusion method
Type: functional
Details: not given
Method in brief: as §2

Question: With CC[C@H](C)[C@H](NC(=O)[C@H](CC(C)C)NC(=O)c1cc(-c2nc3cc(C)c(C)cc3[nH]2)ccc1O)C(=O)OC as the molecule, how does the “inhibition zone (IZ)” value read?
Answer: 19 mm

Tested on: Bacillus subtilis
Experiment: Antibacterial activity against Bacillus subtilis NCIM 2063 after 18 hrs by tube dilution method
Type: functional
Details: NCIM 2063, 18 h
Method in brief: (§3)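 Tube dilution MIC. Stock diluted in sterile broth to seven concentrations from 200 to 3.1 […]. Each tube inoculated with one loopful of test bacterium and incubated 18 h at 37 °C. MIC read from presence or absence of growth.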

Question: Which MIC does the source give for CC[C@H](C)[C@H](NC(=O)[C@H](CC(C)C)NC(=O)c1cc(-c2nc3cc(C)c(C)cc3[nH]2)ccc1O)C(=O)OC here?
Answer: 6 µg/mL (≈ 11.5 µM)

Tested on: Staphylococcus aureus
Experiment: Antibacterial activity against Staphylococcus aureus NCIM 2079 after 18 hrs by tube dilution method
Type: functional
Details: NCIM 2079, 18 h
Method in brief: as §3

Question: Which MIC does the source give for CC[C@H](C)[C@H](NC(=O)[C@H](CC(C)C)NC(=O)c1cc(-c2nc3cc(C)c(C)cc3[nH]2)ccc1O)C(=O)OC here?
Answer: 12.5 µg/mL (≈ 23.9 µM)

Tested on: Pseudomonas aeruginosa
Experiment: Antibacterial activity against Pseudomonas aeruginosa NCIM 2034 after 18 hrs by tube dilution method
Type: functional
Details: NCIM 2034, 18 h
Method in brief: as §3

Question: Which MIC does the source give for CC[C@H](C)[C@H](NC(=O)[C@H](CC(C)C)NC(=O)c1cc(-c2nc3cc(C)c(C)cc3[nH]2)ccc1O)C(=O)OC here?
Answer: 6 µg/mL (≈ 11.5 µM)

Tested on: Escherichia coli
Experiment: Antibacterial activity against Escherichia coli NCIM 2065 after 18 hrs by tube dilution method
Type: functional
Details: NCIM 2065, 18 h

Question: For CC[C@H](C)[C@H](NC(=O)[C@H](CC(C)C)NC(=O)c1cc(-c2nc3cc(C)c(C)cc3[nH]2)ccc1O)C(=O)OC, which MIC is on record?
Answer: 12.5 µg/mL (≈ 23.9 µM)

Tested on: Candida albicans
Experiment: Antifungal activity against Candida albicans MUCC 29 after 48 hrs by tube dilution method
Type: functional
Details: not given
Method in brief: (§4)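 Tube dilution MIC as for bacteria (seven concentrations, 200–3.1 […]), with DMSO in place of DMF. Tubes inoculated with fungal culture and incubated 48 h at 37 °C. MIC read from presence or absence of growth.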

Question: For CC[C@H](C)[C@H](NC(=O)[C@H](CC(C)C)NC(=O)c1cc(-c2nc3cc(C)c(C)cc3[nH]2)ccc1O)C(=O)OC, which MIC is on record?
Answer: 6 µg/mL (≈ 11.5 µM)

Tested on: Microsporum audouinii
Experiment: Antifungal activity against Microsporum audouinii MUCC 545 after 48 hrs by tube dilution method
Type: functional
Details: not given
Method in brief: as §4

Question: With CC[C@H](C)[C@H](NC(=O)[C@H](CC(C)C)NC(=O)c1cc(-c2nc3cc(C)c(C)cc3[nH]2)ccc1O)C(=O)OC as the molecule, how does the MIC read?
Answer: 6 µg/mL (≈ 11.5 µM)

Tested on: Trichophyton benhamiae
Experiment: Antifungal activity against Trichophyton mentagrophytes MUCC 665 after 48 hrs by tube dilution method
Type: functional, Arthroderma benhamiae
Details: not given
Method in brief: as §4

Question: Which MIC does the source give for CC[C@H](C)[C@H](NC(=O)[C@H](CC(C)C)NC(=O)c1cc(-c2nc3cc(C)c(C)cc3[nH]2)ccc1O)C(=O)OC here?
Answer: 6 µg/mL (≈ 11.5 µM)

Tested on: Eudrilus
Experiment: Anthelmintic activity against Eudrilus sp. assessed as mean paralyzing time
Type: functional
Details: not given
Method in brief: (§5)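 Earthworms exposed to test suspensions at 2 mg mL^-1 (0.2% w/v), made by triturating compound with Tween 80 (0.5%) and distilled water, then mechanically stirred 30 min. Mebendazole suspension prepared alike as reference. Paralysis and death times recorded; death confirmed by no movement in 50 °C water. Means from triplicate sets.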

Question: Which Time does the source give for CC[C@H](C)[C@H](NC(=O)[C@H](CC(C)C)NC(=O)c1cc(-c2nc3cc(C)c(C)cc3[nH]2)ccc1O)C(=O)OC here?
Answer: 25.69 min

Tested on: Eudrilus
Experiment: Anthelmintic activity against Eudrilus sp. assessed as mean death time
Type: functional
Details: not given
Method in brief: (§6)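 Earthworms exposed to test suspensions at 2 mg mL−1, prepared by triturating compound with Tween 80 (0.5%) and distilled water, stirring 30 min, then diluting to 0.2% w/v. Mebendazole suspension was made the same way. Death was confirmed by moving worms into 50 °C warm water and looking for movement. Mean death time (min) taken from triplicate sets.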

Question: For CC[C@H](C)[C@H](NC(=O)[C@H](CC(C)C)NC(=O)c1cc(-c2nc3cc(C)c(C)cc3[nH]2)ccc1O)C(=O)OC, which Time is on record?
Answer: 36.12 min

Tested on: not listed separately
Experiment: Anthelmintic activity against Megascoplex konkanensis ICARBC 211 assessed as mean paralyzing time
Type: functional
Details: not given
Method in brief: as §5

Question: For CC[C@H](C)[C@H](NC(=O)[C@H](CC(C)C)NC(=O)c1cc(-c2nc3cc(C)c(C)cc3[nH]2)ccc1O)C(=O)OC, which TIME is on record?
Answer: 0.425 h

Tested on: not listed separately
Experiment: Anthelmintic activity against Megascoplex konkanensis ICARBC 211 assessed as mean death time
Type: functional
Details: not given
Method in brief: as §5

Question: With CC[C@H](C)[C@H](NC(=O)[C@H](CC(C)C)NC(=O)c1cc(-c2nc3cc(C)c(C)cc3[nH]2)ccc1O)C(=O)OC as the molecule, how does the TIME read?
Answer: 0.569 h

Tested on: Pontoscolex corethrurus
Experiment: Anthelmintic activity against Pontoscolex corethrurus ICARBC 408 assessed as mean paralyzing time
Type: functional
Details: not given
Method in brief: as §5

Question: For CC[C@H](C)[C@H](NC(=O)[C@H](CC(C)C)NC(=O)c1cc(-c2nc3cc(C)c(C)cc3[nH]2)ccc1O)C(=O)OC, which Time is on record?
Answer: 29.83 min

Tested on: Pontoscolex corethrurus
Experiment: Anthelmintic activity against Pontoscolex corethrurus ICARBC 408 assessed as mean death time
Type: functional
Details: not given
Method in brief: as §6

Question: For CC[C@H](C)[C@H](NC(=O)[C@H](CC(C)C)NC(=O)c1cc(-c2nc3cc(C)c(C)cc3[nH]2)ccc1O)C(=O)OC, which Time is on record?
Answer: 41.53 min
